rCAG binder: binders of r(CAG) RNA repeats, primary screen, biochemical, fluorescence | r(CAG) RNA repeat, TO-PRO-1 dye displacement fluorescence | inhibition, % at 3 µM | hit rate 1.3% among 370,000 | AID 651821, 2012;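 active = inhibition above the plate cutoff, the mean of all test compounds on that plate plus 3 SD, cut at about 35% in these data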;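 note: higher means more dye released from RNA so lower well fluorescence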
PRMT1 FP inh: PRMT1 methyltransferase inhibitors, primary screen, biochemical, fluorescence polarization; Protein arginine N-methyltransferase 1 (Homo sapiens), Q99873; hit rate 1.3% among 370,000; inhibition, % at 2.79 µM; recombinant PRMT1, activity-based probe fluorescence polarization;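 active = inhibition above about 21% made by adding two undisclosed values, limit read from the data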
SIAE inh: human SIAE inhibitors, primary screen, biochemical, fluorescence polarization, FP-Rh probe, 1536-well HTS | inhibition, % at 9.66 µM | SIAE FP-Rh probe binding | hit rate 0.69% among 370,000 | AID 1053197, 2014 | Sialate O-acetylesterase (Homo sapiens), Q9HAT2;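 active = inhibition above a cutoff: mean of compounds within the control limits plus 3 SD of those, cut at about 17% in these data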
Target sequence (Q9HAT2 whole entry, looked up): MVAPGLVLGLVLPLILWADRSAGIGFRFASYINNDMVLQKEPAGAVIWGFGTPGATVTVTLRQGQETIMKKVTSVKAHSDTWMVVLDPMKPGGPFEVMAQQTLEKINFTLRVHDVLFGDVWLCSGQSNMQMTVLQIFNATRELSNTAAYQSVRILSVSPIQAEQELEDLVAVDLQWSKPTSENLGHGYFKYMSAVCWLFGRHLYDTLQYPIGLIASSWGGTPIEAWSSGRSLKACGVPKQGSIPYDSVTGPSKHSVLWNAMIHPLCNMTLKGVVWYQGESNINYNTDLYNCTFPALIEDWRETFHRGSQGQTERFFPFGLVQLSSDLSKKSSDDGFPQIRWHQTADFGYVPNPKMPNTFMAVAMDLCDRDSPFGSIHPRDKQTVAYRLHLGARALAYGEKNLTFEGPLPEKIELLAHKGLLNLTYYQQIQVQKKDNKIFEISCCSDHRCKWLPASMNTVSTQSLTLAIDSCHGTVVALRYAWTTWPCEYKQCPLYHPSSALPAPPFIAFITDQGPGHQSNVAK
mABHD4 FP: ABHD4 inhibitors, primary screen, biochemical, fluorescence polarization, mouse; hit rate 0.54% among 370,000; purified mABHD4, FP-Rh probe fluorescence polarization; inhibition, % at 8.92 µM;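 active = inhibition exceeding the mean over every tested compound plus 3 SD, cut at about 30% in these data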
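Assay system: Wild-type mouse ABHD4 protein | Medium: HEPES pH 7.0 buffer, 150 mM NaCl, 0.01% Pluronic F-127 | Incubation: Enzyme–compound pre-incubation 45 min, then probe 60 min, both 25 °C | Technique: Fluorescence polarization with parallel and perpendicular emission, 525/598 nm | Evaluation: % inhibition of FP-Rh probe binding versus controls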
HTRA1 inhibitor: HTRA1 serine protease inhibitors, primary screen, biochemical, fluorescence polarization, HTS | Q92743 | recombinant HTRA1, FP-rhodamine activity-based probe | inhibition, % at 5.96 µM | hit rate 0.5% among 340,000; in the data active = inhibition above about 36%
TCR CD3 inh: inhibitors of human TCR-CD3 interaction, primary screen, biochemical, fluorescence, TAMRA-labeled TCR probe | T-cell receptor (TCR) | inhibition, % at 9.4 µM | hit rate 0.37% among 360,000; in the data active = inhibition above about 19%;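 note: recombinant mutant TCR 2C K166C tagged with TAMRA read by polarization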
rCAG binder conf: small molecules binding CAG repeat RNA – biochemical, fluorescence, confirmation; shares compounds with rCAG binder; r(CAG) RNA repeat, TO-PRO-1 dye displacement fluorescence; inhibition, % at 3 µM; hit rate 70% among 4,300; AID 652065, 2013;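 active = inhibition above a per-plate cutoff, the mean inhibition of sample wells plus 3 SD, cut at about 35% in these data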;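 note: loss of TO-PRO-1 fluorescence as compound displaces dye from 1x1 AA loop RNA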
dCAG dye counter: displacement of TO-PRO-1 from CAG DNA duplex, counter-screen for rCAG RNA repeat binder project, biochemical, fluorescence, TO-PRO-1 dye, d(CAG) DNA oligo | inhibition, % at 3 µM | hit rate 94% among 4,300 | shares compounds with rCAG binder | AID 652068, 2013 | d(CAG) DNA oligo TO-PRO-1 dye displacement;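 active = inhibition above its plate's cutoff, the mean test-well inhibition plus 3 SD, cut at about 4.8% in these data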;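 note: hits displace the dye from DNA and so lower well fluorescence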
dCAG dye DR: inhibitors of DNA CAG/GTC TO-PRO-1 complex, dose response, counter-screen for rCAG RNA repeat binder project, biochemical, fluorescence, TO-PRO-1 dye; IC50, µM; hit rate 20% among 250; DNA CAG/GTC duplex TO-PRO-1 dye displacement fluorescence; shares compounds with rCAG binder; in the data active = IC50 below about 10 µM
A number is an active result; - = inactive; . = no result shown. The list is not random: actives were taken first. Their share in the collection is about 3.5%.

SMILES	rCAG binder	PRMT1 FP inh	SIAE inh	mABHD4 FP	HTRA1 inhibitor	TCR CD3 inh	rCAG binder conf	dCAG dye counter	others
Cc1cc(Br)cn2c(Cc3ccsc3)c(-c3cccc(Cl)c3)nc12	-	-	-	-	.	-	.	.
CCC[C@H]1[C@@H](OC(=O)N2CCOCC2)CC[C@@]23CCCN2C(=O)CCC[C@@H]13	.	-	-	-	.	.	.	.
COc1ccc(Cc2n[nH]c(=S)n2NC(=O)Nc2ccc(Cl)c(Cl)c2)cc1	63	-	-	-	-	-	37	15
Cc1ccc([C@@H]2CC=C(C(=O)O)[C@H](c3ccc(C(C)(C)C)cc3)N2S(=O)(=O)c2ccc(C)cc2)cc1	90	-	-	-	-	-	84	48
CCC(O)(c1ccc(NC(=O)OC(C)(C)C)cc1)c1cc(OC)cc(OC)c1 (stereo unspecified)	-	-	-	-	.	.	.	.
O=C(Nc1nc2ccc(SC(F)F)cc2s1)c1ccc(NS(=O)(=O)c2ccc(F)c(F)c2)cc1	62	-	-	-	-	-	84	66
C=C(C)C(=O)Nc1ccc(OC(F)(F)C(F)F)c(NC(=O)C(=C)C)c1	44	-	-	-	-	-	-	-
O=C(Nc1ccc(S(=O)(=O)O)cc1)c1ccc2c(c1)S(=O)(=O)c1ccccc1C2=O	40.1	-	-	-	-	-	-	-
C=CCOc1cccc(C2C(C(=O)c3cc4ccccc4o3)=C(O)C(=O)N2c2cc(C)on2)c1 (stereo unspecified)	66	-	-	-	-	-	76	40
CCC(C(=O)O)N1C(=O)/C(=C/C(C)=C/c2ccccc2)SC1=S (stereo unspecified)	61	-	-	-	-	-	76	31	dCAG dye DR=-
O=S(=O)(Nn1c(O)c(C=C2N=c3ccccc3=N2)sc1=S)c1ccccc1	88.8	-	-	-	-	-	71.9	37.2
COC(=O)CCC(=O)OC1(C)C(=O)C2=CN(Cc3ccc(OC)cc3)C(c3ccc(OC)cc3)=CC2=C(Br)C1=O (stereo unspecified)	-	-	-	-	-	-	.	.
COC(=O)c1ccc(CSc2nc3c(cnn3-c3ccccc3)c(=O)[nH]2)o1	38.1	-	-	-	-	-	36.2	8.0
COc1ccc(CN2C[C@]3(C=C4CCCCC4n4c(=O)n(-c5ccccc5)c(=O)n43)N=C2NC(=O)c2ccccc2)c(OC)c1 (stereo partly specified)	52	-	-	-	.	.	50	21
O=c1c2ccc(F)cc2nc2sc(Nc3ccc4c(c3)CCC4)nn12	.	-	-	-	.	.	.	.
Cc1ccc(C(=O)NC2CCCCN(Cc3cccc(F)c3)C2=O)cc1 (stereo unspecified)	-	-	-	-	.	.	.	.
COc1ccc(OC)c(NC(=O)CSc2ccc(-c3ccco3)nn2)c1	-	-	-	-	-	-	.	.
O=C(Nc1ccccc1N1CCOCC1)c1ccccc1NS(=O)(=O)c1ccc(F)c(F)c1	38	-	-	-	-	-	-	7.2
COc1ccc(OC)c(C2C(C(=O)c3cc4ccccc4o3)=C(O)C(=O)N2c2cc(C)on2)c1 (stereo unspecified)	38	-	-	-	-	-	42	12
CN(Cc1ccccc1)C(=O)OCc1cn(Cc2ccccc2C(F)(F)F)nn1	-	-	-	-	.	.	.	.
CCn1c(SCC(=O)c2ccc(-c3ccccc3)cc2)nnc1-c1ccc(C(C)(C)C)cc1	-	-	-	-	.	.	.	.
O=C(/C=C\c1ccco1)c1ccc(NC(=O)c2ccco2)cc1	-	-	-	-	-	-	.	.
C/C(=N\NC(=O)c1cccc(S(=O)(=O)Nc2ccccc2Cl)c1)c1ccc(-n2ccnc2)cc1	40	-	-	-	-	-	45	14
CCc1nnc(NS(=O)(=O)c2ccc(NCc3cc(Cl)cc(Cl)c3O)cc2)s1	69.9	-	-	-	-	-	36.8	9.5
Cc1nc(-c2ccccc2)sc1C(=O)NS(=O)(=O)c1ccc(CN2CCN(c3ccccc3)CC2)cc1	83	-	-	-	.	-	81	45
SMILES	rCAG binder	PRMT1 FP inh	SIAE inh	mABHD4 FP	HTRA1 inhibitor	TCR CD3 inh	rCAG binder conf	dCAG dye counter	others
Cc1nc(N2CCN(C(=O)C3CCCCC3)CC2)c2c3c(sc2n1)CCCC3	.	-	-	-	.	.	.	.
COc1ccc(C2C(C(=O)c3ccco3)=C(O)C(=O)N2c2nnc(C)s2)cc1OC (stereo unspecified)	-	-	-	-	-	-	.	.
C=CCCC(=O)N[C@H]1CC[C@@]23CCCN2C(=O)CCC[C@H]3[C@H]1C	.	-	-	-	.	.	.	.
Cc1ccc([N+](=O)[O-])cc1-c1ccc(/C=C(\C#N)c2[nH]nc(N)c2C#N)o1	84	-	-	-	-	-	63	47
COc1ccc(CCNC(=O)c2cnn(-c3ccccc3)c2N)cc1OC	-	-	-	-	.	.	.	.
CC(=O)c1c(O)c(C)c(O)c2c1OC1=CC(=O)C(C(C)=O)C(=O)[C@@]12C (stereo partly specified)	41.7	-	-	-	-	-	-	-
O=C(O)CCc1ccc(-c2ccccc2)n1NC(=O)c1sc2ccccc2c1Cl	57	-	-	-	-	-	-	11
CCOC(=O)/C(C#N)=C/c1cc2cc(C)c(C)cc2nc1Cl	-	-	-	-	-	-	.	.
CC(C)(C)c1ccc(Cn2cnc(-c3ccc([N+](=O)[O-])cc3)c2)cc1	-	-	-	-	-	-	.	.
CSc1cccc(NC(=O)Nc2nc3c(C)cccc3s2)c1	52	-	-	-	-	-	45	34
CC(C)c1cc(C(=O)NNC(=S)NCc2ccco2)c(O)c(C(C)C)c1	64.7	-	-	-	-	-	57.7	24.5
COC(=O)C1=C(C(=O)OC)[C@@]2([C@@H](Cc3ccc(C)cc3)Nc3ccccc3)C=C[C@@H]1O2	.	-	-	-	.	.	.	.
